The values that follow come from PMC5586474 (Journal of the American Heart Association: Cardiovascular …, 2017).

One data set relates to α1‐AR. The data set can be described thus: PE‐induced IP3 production. In kind it is cell-based, human. The conditions noted are these: 1 μmol/L PE; for effect of α1‐AR antagonist on PE‐induced IP3 production: antagonist 10 μmol/L, 30 minutes, 37°C, Figure 5E.
The target in another data set is ACKR3 (Homo sapiens, UniProt P25106). The data set can be described thus: PRESTO‐Tango β‐arrestin 2 recruitment assay for ACKR3. The data set is classed as cell-based. The conditions noted are these: HTLA cells, overnight, 37°C, n=3. In general terms: Recruitment of arrestin is a read-out of receptor activation apart from second messengers.
Data set [1] has as its system rat mesenteric arteries. Particulars: isolated mesenteric rat arteries; cited from earlier work.
The next data set concerns ACKR3:α1D‐AR. The data set can be described thus: PLA, ACKR3:α1D‐AR interaction in hVSMCs. The data set is classed as cell-based, human. The conditions noted are these: peptide 10 μmol/L, 30 minutes, 37°C; vs vehicle; Figure 8B; n=3. The gist of the method:
(§1)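 hVSMCs got vehicle or test peptide (10 μmol/L, 30 min, 37°C), were washed, fixed in 4% PFA (15 min, RT) and blocked overnight at 4°C in 3% BSA/PBS. Receptor‐specific primaries (1:500) ran 105 min at 37°C, then PLA probes (1:5) 60 min, ligation 30 min and amplification 100 min, all at 37°C. DAPI‐mounted spots were counted per cell from 10 images per condition per experiment.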

In another data set the test system is CXCR4:α1D‐AR. The data set can be described thus: PLA, CXCR4:α1D‐AR interaction in hVSMCs. In kind it is cell-based, human. Particulars: peptide 10 μmol/L, 30 minutes, 37°C; vs vehicle; Figure 8B; n=3. The gist of the method:
as §1

Another data set has as its system CXCR4:α1B‐AR. The data set can be described thus: PLA, CXCR4:α1B‐AR interaction in hVSMCs. The data set is classed as cell-based, human. Particulars: peptide 10 μmol/L, 30 minutes, 37°C; vs vehicle; Figure 8B; n=3. The gist of the method:
as §1

A further data set concerns ACKR3:α1B‐AR. The data set can be described thus: PLA, ACKR3:α1B‐AR interaction in hVSMCs. The conditions noted are these: peptide 10 μmol/L, 30 minutes, 37°C; vs vehicle; Figure 8B; n=3. The data set is classed as cell-based, human. The method in brief: as §1
In another data set the test system is ACKR3:α1A‐AR. The data set can be described thus: PLA, ACKR3:α1A‐AR interaction in hVSMCs. The data set is classed as cell-based, human. The conditions noted are these: peptide 10 μmol/L, 30 minutes, 37°C; vs vehicle; Figure 8B; n=3. The method in brief: as §1
The test system of the next data set is ACKR3:CXCR4. The data set can be described thus: PLA, ACKR3:CXCR4 interaction in hVSMCs. Particulars: peptide 10 μmol/L, 30 minutes, 37°C; vs vehicle; Figure 8B; n=3. The data set is classed as cell-based, human. The method in brief:
as §1

The test system of data set [2] is rat mesenteric arteries. The data set can be described thus: Pressure myography, PE‐induced vasoconstriction of isolated mesenteric arteries. Further details: species or system rat (Sprague‐Dawley). The conditions noted are these: TM peptide 100 μmol/L vs vehicle; 80 mm Hg; Figure 9G; n=3. The gist of the method:
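Mesenteric arteries from male Sprague-Dawley rats (isoflurane 3.5% anaesthesia) kept in bicarbonate salt buffer (130 mmol/L NaCl, 4.7 mmol/L KCl, 5.5 mmol/L d-glucose, 1.16 mmol/L CaCl₂), gassed 95% O₂/5% CO₂, 37°C. Vessels pressurized to 80 mm Hg, pretreated with vehicle or test peptide (10 or 100 μmol/L). Cumulative PE added to bath; dose-response curves fitted by nonlinear regression.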

For the next data set, the system named is α1b‐AR. The data set can be described thus: PRESTO‐Tango β‐arrestin 2 recruitment assay for α1b‐AR. The data set is classed as cell-based. Particulars: PE plus 10 μmol/L TM peptide; HTLA cells, overnight, 37°C; Figure 9C; n=3. The method in brief:
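HTLA cells were transfected with the α1B‐AR‐Tango plasmid (1.5 μg, Lipofectamine 3000). The next day they were replated at 1×10⁵/well on poly‐L‐lysine and left to attach for ≥4 h. PE ± 10 μmol/L test peptide, made at twice final concentration in medium, was added 1:1 and incubated overnight at 37°C. Luminescence was read with Bright‐Glo in HBSS/20 mmol/L HEPES, as % of RLU at […].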

ACKR3, sequence (P25106 whole entry): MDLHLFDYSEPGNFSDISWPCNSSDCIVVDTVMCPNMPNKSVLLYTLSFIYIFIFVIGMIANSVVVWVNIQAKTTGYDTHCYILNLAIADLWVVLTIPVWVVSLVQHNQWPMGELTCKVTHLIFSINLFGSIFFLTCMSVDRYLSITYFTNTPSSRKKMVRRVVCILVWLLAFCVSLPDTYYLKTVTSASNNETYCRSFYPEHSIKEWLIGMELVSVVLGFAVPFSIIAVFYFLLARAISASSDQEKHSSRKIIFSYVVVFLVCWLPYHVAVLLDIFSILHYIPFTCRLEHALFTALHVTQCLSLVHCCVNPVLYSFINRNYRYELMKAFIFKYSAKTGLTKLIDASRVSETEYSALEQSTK

Regarding `COc1cc2nc(N3CCN(C(=O)c4ccco4)[C@H]4CCCC[C@H]43)nc(N)c2cc1OC` (racemic) [cyclazosin, Cyclazosin], the “effect of α1‐AR antagonist on PE‐induced IP3 production” value (“effect of α1‐AR antagonist” below) in the data set on α1‐AR (5 minutes, n=3) is “could be inhibited”.

Regarding `COc1ccccc1N1CCN(CCN2C(=O)CC3(CCCC3)CC2=O)CC1` [BMY 7378], the “effect of α1‐AR antagonist” value with α1‐AR (5 minutes, n=3) is given as “could be inhibited”.

Take `CNC[C@H](O)c1cccc(O)c1` [PE, Phenylephrine]: the “increase of cellular IP3 concentrations on PE stimulation after NT siRNA” value in the data set with α1‐AR (hVSMCs incubated with NT siRNA, Figure 5D, n=4) is given as 4.8 fold. For the same compound, in the data set with α1‐AR (hVSMCs without siRNA, 5 minutes, Figure 2B, n=3), the “increase of cellular IP3 concentrations on PE stimulation” value stood at 5.3 fold.

Turning to `Cc1ccc(N(CC2=NCCN2)c2cccc(O)c2)cc1` [phentolamine, Phentolamine], the “effect of α1‐AR antagonist” value with α1‐AR (5 minutes, n=3) was “could be inhibited”.

Broadly, the EC50 is the concentration needed to bring the measured effect to its halfway point. Consider “CXCL11: natural ACKR3 agonist; chemokine, from Protein Foundry”, for which the 50% effective concentration (EC50) with ACKR3 (read-out: EC50 for β‐arrestin 2 recruitment to ACKR3, agonist, luminescence, Figure 2A, mean±SEM) was determined as 16.5 ± 4.9 nM.

With “CXCL12: natural ACKR3 agonist; cognate ligand of CXCR4 and ACKR3, from Protein Foundry”, the “effect on PE‐induced vasoconstriction” value with rat mesenteric arteries [1] was “attenuates PE‐induced vasoconstriction”. Also, in the data set with α1‐AR (hVSMCs, TM2 10 μmol/L plus CXCL12 1 μmol/L, Figure 9E), the “CXCL12 effect on PE‐induced signaling in the presence of the TM2 peptide” value is reported as “did not enhance PE‐induced signaling”.

Turning to DDDLHVTQCLSLVHCCVNPVLYSFIN [TM7], the “effect of TM peptide on PLA signals for ACKR3:α1D‐AR” value (“effect … for ACKR3:α1D‐AR” below) with ACKR3:α1D‐AR is “did not alter signals”. The “effect of TM peptide on PLA signals for CXCR4:α1D‐AR” value (shortened to “effect … for CXCR4:α1D‐AR”) with CXCR4:α1D‐AR was “did not significantly affect signals”. The “effect of TM peptide on PLA signals for CXCR4:α1B‐AR” value (“effect … for CXCR4:α1B‐AR” for short) with CXCR4:α1B‐AR is reported as “did not significantly affect signals”. The “effect of TM peptide on PLA signals for ACKR3:α1B‐AR” value (“effect … for ACKR3:α1B‐AR” below) in the data set with ACKR3:α1B‐AR is listed as “did not alter signals”. In addition, the “effect of TM peptide on PLA signals for ACKR3:α1A‐AR” value (shortened to “effect … for ACKR3:α1A‐AR”) in the data set on ACKR3:α1A‐AR was “significantly increased the number of PLA signals for ACKR3:α1A‐AR complexes”. Further, the “effect of TM peptide on PLA signals for ACKR3:CXCR4” value (“effect … for ACKR3:CXCR4” for short) in the data set on ACKR3:CXCR4 was “reduced after incubation with all TM peptide analogs (TM2>TM4>TM7)”. Besides, in the data set on rat mesenteric arteries [2], the “effect of TM peptide on potency of PE to induce vasoconstriction (significance)” value is “P>0.05 versus vehicle”.

With VVCILWLLAFCVSLPDTYYLDD [TM4], the “effect … for ACKR3:α1D‐AR” value in the data set on ACKR3:α1D‐AR is listed as “without affecting ACKR3:α1A/D‐AR interactions”. Moreover, the “effect … for CXCR4:α1D‐AR” value with CXCR4:α1D‐AR is reported as “did not affect signals for CXCR4:α1D‐AR complexes”. For the same compound, the “effect … for CXCR4:α1B‐AR” value in the data set on CXCR4:α1B‐AR is on record as “increased signals for CXCR4:α1B‐AR complexes”. The “effect … for ACKR3:α1B‐AR” value with ACKR3:α1B‐AR is on record as “reduced PLA signals for ACKR3:α1B‐AR complexes”. Besides, the “effect … for ACKR3:α1A‐AR” value in the data set on ACKR3:α1A‐AR is “without affecting ACKR3:α1A/D‐AR interactions”. Besides, the “effect … for ACKR3:CXCR4” value with ACKR3:CXCR4 is given as “reduced after incubation with all TM peptide analogs (TM2>TM4>TM7)”. Moreover, in the data set on rat mesenteric arteries [2], the “effect of TM peptide on potency of PE to induce vasoconstriction (significance)” value is listed as “P>0.05 versus vehicle”.

In the case of YILNLAIADLWVVLTIPVWVVDDD [TM2], in the data set on ACKR3:α1D‐AR, the “effect … for ACKR3:α1D‐AR” value was “significantly reduced PLA signals”. The “effect … for CXCR4:α1D‐AR” value in the data set with CXCR4:α1D‐AR is reported as “did not affect signals for CXCR4:α1D‐AR complexes”. The “effect of TM peptide on PE‐induced β‐arrestin 2 recruitment to α1b‐AR” value with α1b‐AR is “did not inhibit β‐arrestin 2 recruitment to recombinant α1b‐AR on PE stimulation”. Also, the “effect … for CXCR4:α1B‐AR” value with CXCR4:α1B‐AR is “increased signals for CXCR4:α1B‐AR complexes”. For the same compound, in the data set with ACKR3:α1B‐AR, the “effect … for ACKR3:α1B‐AR” value is “significantly reduced PLA signals”. Further, in the data set with ACKR3:α1A‐AR, the “effect … for ACKR3:α1A‐AR” value is “did not affect signals for ACKR3:α1A‐AR complexes”. In addition, the “effect … for ACKR3:CXCR4” value in the data set on ACKR3:CXCR4 is “reduced after incubation with all TM peptide analogs (TM2>TM4>TM7)”. Besides, on ACKR3 (peptide alone, Figure 9A), the “activation of ACKR3 by TM peptide (β‐arrestin 2 recruitment)” value is reported as “without intrinsic agonist activity within the tested range of concentrations”.
